{"source": "ChEMBL document CHEMBL5705889", "about": "“Novel mutant-selective EGFR kinase inhibitors against EGFR T790M” (Nature, 2009)", "key": {"[1]": {"assay": "cells", "format": "functional, cell-based", "settings": "Homo sapiens, HCC827 Gefitinib-resistant (GR) cell, 72 h"}, "[2]": {"test_system": "Calu-3", "assay": "cells", "format": "functional, cell-based", "settings": "Homo sapiens, Calu-3, 72 h"}, "[3]": {"test_system": "BaF3", "assay": "cells", "format": "functional, cell-based", "settings": "Mus musculus, BaF3, 72 h"}, "[4]": {"test_system": "BaF3", "assay": "cells", "format": "functional, cell-based", "settings": "Mus musculus, BaF3, 72 h", "remark": "listed apart in the source"}, "[5]": {"target": "Epidermal growth factor receptor (Homo sapiens, UniProt P00533)", "sequence (P00533 whole entry)": "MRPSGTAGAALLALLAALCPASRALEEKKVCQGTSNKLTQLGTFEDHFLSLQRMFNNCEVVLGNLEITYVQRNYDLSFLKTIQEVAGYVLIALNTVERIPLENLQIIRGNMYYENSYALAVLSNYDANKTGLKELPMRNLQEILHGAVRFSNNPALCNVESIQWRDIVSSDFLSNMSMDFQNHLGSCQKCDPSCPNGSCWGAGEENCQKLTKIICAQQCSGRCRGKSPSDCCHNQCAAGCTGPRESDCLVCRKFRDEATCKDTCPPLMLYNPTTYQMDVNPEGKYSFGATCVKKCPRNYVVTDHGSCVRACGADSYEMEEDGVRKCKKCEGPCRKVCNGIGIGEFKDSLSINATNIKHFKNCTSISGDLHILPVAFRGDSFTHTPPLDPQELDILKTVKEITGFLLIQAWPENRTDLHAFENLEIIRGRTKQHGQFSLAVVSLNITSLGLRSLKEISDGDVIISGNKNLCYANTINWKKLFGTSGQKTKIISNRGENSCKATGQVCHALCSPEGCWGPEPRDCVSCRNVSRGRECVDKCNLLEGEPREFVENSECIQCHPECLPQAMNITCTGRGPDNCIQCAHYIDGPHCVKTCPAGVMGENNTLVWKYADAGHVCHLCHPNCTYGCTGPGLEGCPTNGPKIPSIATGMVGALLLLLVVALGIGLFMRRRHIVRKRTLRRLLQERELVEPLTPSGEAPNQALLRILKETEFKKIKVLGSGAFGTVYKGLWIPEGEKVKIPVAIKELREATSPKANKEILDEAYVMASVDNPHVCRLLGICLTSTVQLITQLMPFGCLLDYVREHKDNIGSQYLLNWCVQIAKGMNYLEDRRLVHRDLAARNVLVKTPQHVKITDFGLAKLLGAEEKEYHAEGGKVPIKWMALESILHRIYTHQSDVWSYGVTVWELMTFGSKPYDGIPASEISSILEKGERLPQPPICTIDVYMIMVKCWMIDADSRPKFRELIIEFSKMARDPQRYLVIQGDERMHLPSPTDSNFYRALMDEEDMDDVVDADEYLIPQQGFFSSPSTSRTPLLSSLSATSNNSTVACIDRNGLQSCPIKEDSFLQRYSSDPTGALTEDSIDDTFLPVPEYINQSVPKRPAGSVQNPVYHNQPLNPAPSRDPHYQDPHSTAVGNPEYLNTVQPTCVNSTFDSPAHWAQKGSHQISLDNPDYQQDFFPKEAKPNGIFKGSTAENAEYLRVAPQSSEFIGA", "assay": "Inhibition of EGFR phosphorylation in human NCI-H1975 cells at 0.01 to 1 uM incubated for 16 hrs by immunoblot analysis", "format": "cell-based", "settings": "dose 0.01-1 µM"}, "[6]": {"target": "Mitogen-activated protein kinase; ERK1/ERK2 (Homo sapiens) (UniProt P27361+P28482)", "assay": "Inhibition of ERK1/2 phosphorylation in human NCI-H1975 cells at 0.01 to 1.0 uM incubated for 16 hrs by immunoblot analysis", "format": "cell-based", "settings": "dose 0.01-1 µM"}, "[7]": {"target": "Tyrosine-protein kinase BTK (Homo sapiens, UniProt Q06187)", "sequence (Q06187 whole entry)": "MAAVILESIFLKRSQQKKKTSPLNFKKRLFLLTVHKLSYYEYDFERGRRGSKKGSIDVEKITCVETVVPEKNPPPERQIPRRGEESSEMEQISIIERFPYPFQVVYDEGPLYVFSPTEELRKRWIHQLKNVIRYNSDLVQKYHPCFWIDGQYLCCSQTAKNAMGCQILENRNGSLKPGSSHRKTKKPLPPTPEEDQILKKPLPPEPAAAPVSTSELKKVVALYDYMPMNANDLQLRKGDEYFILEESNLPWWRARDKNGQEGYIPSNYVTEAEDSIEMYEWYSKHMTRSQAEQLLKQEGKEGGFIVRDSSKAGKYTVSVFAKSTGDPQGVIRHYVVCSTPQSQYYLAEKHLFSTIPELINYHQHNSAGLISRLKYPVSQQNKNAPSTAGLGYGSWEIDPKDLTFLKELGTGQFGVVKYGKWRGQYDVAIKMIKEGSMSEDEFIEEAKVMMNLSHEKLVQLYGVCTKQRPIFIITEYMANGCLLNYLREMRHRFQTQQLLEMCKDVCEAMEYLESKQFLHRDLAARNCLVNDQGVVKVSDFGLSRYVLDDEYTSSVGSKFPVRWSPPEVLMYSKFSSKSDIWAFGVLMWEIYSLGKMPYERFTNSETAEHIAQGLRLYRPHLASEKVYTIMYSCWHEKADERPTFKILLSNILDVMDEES", "assay": "Binding affinity to BTK (unknown origin) assessed as dissociation constant"}, "[8]": {"target": "Serine/threonine-protein kinase DCLK3 (Homo sapiens, UniProt Q9C098)", "assay": "Binding affinity to DCAMKL3 (unknown origin) assessed as dissociation constant"}, "[9]": {"target": "Tyrosine-protein kinase ITK/TSK (Homo sapiens, UniProt Q08881)", "sequence (Q08881 whole entry)": "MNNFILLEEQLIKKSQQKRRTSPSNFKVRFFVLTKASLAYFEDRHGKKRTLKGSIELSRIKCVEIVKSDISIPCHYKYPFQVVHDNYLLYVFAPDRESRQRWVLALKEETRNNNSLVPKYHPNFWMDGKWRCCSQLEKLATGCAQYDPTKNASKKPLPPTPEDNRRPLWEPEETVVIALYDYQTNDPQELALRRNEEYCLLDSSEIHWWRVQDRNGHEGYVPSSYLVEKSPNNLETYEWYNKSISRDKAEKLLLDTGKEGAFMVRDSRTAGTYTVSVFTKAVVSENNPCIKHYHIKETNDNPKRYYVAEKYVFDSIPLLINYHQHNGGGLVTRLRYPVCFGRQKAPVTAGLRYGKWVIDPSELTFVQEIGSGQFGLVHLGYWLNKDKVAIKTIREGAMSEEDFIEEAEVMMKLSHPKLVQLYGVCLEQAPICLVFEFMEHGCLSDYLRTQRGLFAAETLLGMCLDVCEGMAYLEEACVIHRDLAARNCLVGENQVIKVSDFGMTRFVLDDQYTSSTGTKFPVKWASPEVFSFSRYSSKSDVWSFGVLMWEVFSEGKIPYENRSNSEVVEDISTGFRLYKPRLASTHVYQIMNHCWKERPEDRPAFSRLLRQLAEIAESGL", "assay": "Binding affinity to ITK (unknown origin) assessed as dissociation constant"}, "[10]": {"target": "Serine/threonine-protein kinase PLK4 (Homo sapiens, UniProt O00444)", "assay": "Binding affinity to PLK4 (unknown origin) assessed as dissociation constant"}, "[11]": {"target": "Focal adhesion kinase 1 (Homo sapiens, UniProt Q05397)", "sequence (Q05397 whole entry)": "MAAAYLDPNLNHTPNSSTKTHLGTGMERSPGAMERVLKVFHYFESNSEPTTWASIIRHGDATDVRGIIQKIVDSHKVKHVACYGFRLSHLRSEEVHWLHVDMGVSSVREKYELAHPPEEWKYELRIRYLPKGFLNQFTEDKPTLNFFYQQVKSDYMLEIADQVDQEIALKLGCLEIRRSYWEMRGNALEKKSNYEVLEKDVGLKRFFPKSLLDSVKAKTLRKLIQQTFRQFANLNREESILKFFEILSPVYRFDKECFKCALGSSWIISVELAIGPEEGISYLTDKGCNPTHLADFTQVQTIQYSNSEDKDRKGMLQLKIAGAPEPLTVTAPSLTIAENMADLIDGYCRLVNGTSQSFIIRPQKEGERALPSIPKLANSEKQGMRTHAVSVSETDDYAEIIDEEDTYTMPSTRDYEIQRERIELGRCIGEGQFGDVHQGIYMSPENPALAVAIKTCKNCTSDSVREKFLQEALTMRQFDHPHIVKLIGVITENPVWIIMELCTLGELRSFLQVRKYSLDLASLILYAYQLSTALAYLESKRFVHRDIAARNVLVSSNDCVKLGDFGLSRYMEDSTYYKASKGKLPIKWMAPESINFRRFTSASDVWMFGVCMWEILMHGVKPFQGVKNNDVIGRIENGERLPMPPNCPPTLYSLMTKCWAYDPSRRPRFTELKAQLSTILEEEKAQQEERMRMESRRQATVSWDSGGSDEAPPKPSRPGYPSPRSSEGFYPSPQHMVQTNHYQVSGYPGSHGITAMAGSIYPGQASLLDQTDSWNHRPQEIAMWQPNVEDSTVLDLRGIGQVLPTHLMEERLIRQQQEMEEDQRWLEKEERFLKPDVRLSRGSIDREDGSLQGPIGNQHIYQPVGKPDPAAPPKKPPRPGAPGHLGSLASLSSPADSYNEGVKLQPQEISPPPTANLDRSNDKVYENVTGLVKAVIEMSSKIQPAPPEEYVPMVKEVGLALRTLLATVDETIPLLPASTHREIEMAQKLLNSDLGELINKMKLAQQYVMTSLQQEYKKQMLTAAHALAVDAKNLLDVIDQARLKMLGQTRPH", "assay": "Binding affinity to FAK (unknown origin) assessed as dissociation constant"}, "[12]": {"target": "NUAK family SNF1-like kinase 2 (Homo sapiens, UniProt Q9H093)", "assay": "Binding affinity to SNARK (unknown origin) assessed as dissociation constant"}, "[13]": {"target": "Tyrosine-protein kinase JAK2 (Homo sapiens, UniProt O60674)", "sequence (O60674 whole entry, looked up, the tested form may be a part)": "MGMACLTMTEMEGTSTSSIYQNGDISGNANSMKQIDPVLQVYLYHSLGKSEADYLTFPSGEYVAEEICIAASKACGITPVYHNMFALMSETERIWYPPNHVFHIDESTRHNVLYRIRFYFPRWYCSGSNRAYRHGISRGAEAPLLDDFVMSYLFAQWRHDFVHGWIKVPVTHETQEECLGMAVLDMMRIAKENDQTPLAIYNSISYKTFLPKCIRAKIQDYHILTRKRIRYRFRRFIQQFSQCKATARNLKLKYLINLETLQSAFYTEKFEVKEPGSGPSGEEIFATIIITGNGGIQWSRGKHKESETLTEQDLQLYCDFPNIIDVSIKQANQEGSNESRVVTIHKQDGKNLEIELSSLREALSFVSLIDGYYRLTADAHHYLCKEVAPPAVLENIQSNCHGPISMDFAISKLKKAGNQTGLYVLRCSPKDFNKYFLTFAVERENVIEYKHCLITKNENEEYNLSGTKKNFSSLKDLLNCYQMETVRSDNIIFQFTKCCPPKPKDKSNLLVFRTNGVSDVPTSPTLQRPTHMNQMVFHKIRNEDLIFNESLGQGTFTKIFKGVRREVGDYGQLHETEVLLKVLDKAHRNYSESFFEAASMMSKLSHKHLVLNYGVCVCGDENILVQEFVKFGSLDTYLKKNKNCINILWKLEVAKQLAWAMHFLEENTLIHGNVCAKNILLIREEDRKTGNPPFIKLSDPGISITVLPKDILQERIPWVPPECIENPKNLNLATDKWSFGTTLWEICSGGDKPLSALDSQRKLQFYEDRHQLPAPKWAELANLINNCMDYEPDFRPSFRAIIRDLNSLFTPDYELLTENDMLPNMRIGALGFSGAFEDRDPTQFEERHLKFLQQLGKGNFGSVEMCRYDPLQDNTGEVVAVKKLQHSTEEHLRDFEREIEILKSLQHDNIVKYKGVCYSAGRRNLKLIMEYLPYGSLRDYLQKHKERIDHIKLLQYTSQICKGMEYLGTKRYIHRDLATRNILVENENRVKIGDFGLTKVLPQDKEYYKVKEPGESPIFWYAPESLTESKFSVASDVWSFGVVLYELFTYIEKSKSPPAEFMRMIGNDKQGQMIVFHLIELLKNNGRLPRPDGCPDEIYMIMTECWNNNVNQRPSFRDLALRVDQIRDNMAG", "assay": "Inhibition of TEL fused JAK2 (unknown origin) transformed in mouse BaF3 cells", "format": "cell-based"}, "[14]": {"assay": "AUC(0 to t) in mouse at 1 mg/kg, iv administered as single dose", "format": "ADME, organism-based", "settings": "in vivo"}, "[15]": {"assay": "AUC(0 to infinity) in mouse at 1 mg/kg, iv administered as single dose", "format": "ADME, organism-based", "settings": "in vivo"}, "[16]": {"assay": "AUC(0 to t) in mouse at 10 mg/kg, po administered as single dose", "format": "ADME, organism-based", "settings": "in vivo"}, "[17]": {"assay": "Half-life in mouse at 10 mg/kg, po administered as single dose", "format": "ADME, organism-based", "settings": "in vivo"}, "[18]": {"assay": "Oral bioavailability in mouse at 10 mg/kg administered as single dose", "format": "ADME, organism-based", "settings": "in vivo"}, "[19]": {"assay": "Drug concentration in mouse plasma at 1 mg/kg, iv administered as single dose and measured after 4 hrs", "format": "ADME, organism-based"}, "[20]": {"assay": "Drug concentration in mouse plasma at 1 mg/kg, iv administered as single dose and measured after 8 hrs", "format": "ADME, organism-based"}, "[21]": {"assay": "Drug concentration in mouse plasma at 10 mg/kg, po administered as single dose and measured after 2 hrs", "format": "ADME, organism-based"}, "[22]": {"assay": "Drug concentration in mouse plasma at 10 mg/kg, po administered as single dose and measured after 4 hrs", "format": "ADME, organism-based"}, "[23]": {"assay": "Drug concentration in mouse plasma at 10 mg/kg, po administered as single dose and measured after 8 hrs", "format": "ADME, organism-based"}, "[24]": {"assay": "Drug concentration in mouse plasma at 10 mg/kg, po administered as single dose and measured after 24 hrs", "format": "ADME, organism-based"}, "[25]": {"assay": "Toxicity in mouse harboring EGFR del E746_A750/T790M mutant assessed as effect on serum creatine level at 25 mg/kg administered via gavage for 2 weeks", "format": "organism-based", "settings": "in vivo, po, 336 h", "outline": "(§1)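 Inducible bitransgenic tumor mice gavaged daily, 25 mg/kg, vehicle NMP (10% 1-methyl-2-pyrrolidinone, 90% PEG-300), compared against vehicle-treated mice; weight, serum creatine and total white blood cell count monitored during the study.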"}, "[26]": {"assay": "Toxicity in mouse harboring EGFR del E746_A750/T790M mutant assessed as effect on total white blood cell count at 25 mg/kg administered via gavage for 2 weeks", "format": "organism-based", "settings": "in vivo, po, 336 h", "outline": "as §1"}, "[27]": {"test_system": "Mus musculus", "assay": "In vivo inhibition of EGFR phosphorylation in transgenic mouse harboring EGFR del E746_A750/T790M mutant at 2.5 to 25 mg/kg administered as two doses separated by 16 hours by immunoblot analysis", "format": "functional, organism-based", "settings": "dose 2.5-25 mg/kg", "outline": "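Transgenic mice gavaged with compound in 10% 1-methyl-2-pyrrolidinone:90% PEG-300 vehicle; phosphorylation assessed in tissue by immunoblotting per standard protocols.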"}, "[28]": {"test_system": "Mus musculus", "assay": "In vivo inhibition of AKT phosphorylation in transgenic mouse harboring EGFR del E746_A750/T790M mutant at 2.5 to 25 mg/kg administered as two doses separated by 16 hours by immunoblot analysis", "format": "functional, organism-based", "settings": "dose 2.5-25 mg/kg"}, "[29]": {"test_system": "Mus musculus", "assay": "In vivo inhibition of AKT phosphorylation in transgenic mouse harboring EGFR L858R/T790M mutant at 2.5 to 25 mg/kg administered as two doses separated by 16 hours by immunoblot analysis", "format": "functional, organism-based", "settings": "dose 2.5-25 mg/kg"}, "[30]": {"test_system": "Mus musculus", "assay": "In vivo antitumor activity in transgenic mouse harboring EGFR delE746_A750/T790M mutant assessed as decrease in Ki67 positive cells at 25 mg/kg administered via gavage for 2 weeks by immunohistochemical analysis", "format": "functional, organism-based", "outline": "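Transgenic EGFR T790M mutant mice were given daily gavage at 25mg/kg in 10% 1-methyl-2-pyrrolidinone:90% PEG-300 vehicle, alongside vehicle-alone controls. Tumor tissue was immunostained by standard protocols, and TUNEL-positive and Ki67-positive cells were counted.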"}, "[31]": {"test_system": "Mus musculus", "assay": "In vivo antitumor activity in transgenic mouse harboring EGFR L858R/T790M mutant assessed as tumor regression at 25 mg/kg, administered via gavage for 2 weeks", "format": "functional, organism-based", "outline": "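Inducible bitransgenic mice carrying EGFR T790M/L858R or exon19 deletion-T790M were dosed by daily gavage at 25mg/kg. The vehicle was 10% 1-methyl-2-pyrrolidinone:90% PEG-300, and the control group received vehicle alone. Tumor response was followed by MRI scanning.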"}, "[32]": {"test_system": "Mus musculus", "assay": "Invivo antitumor activity in transgenic mouse harboring EGFR del19/T790M mutant assessed as decrease in cellularity at 25 mg/kg administered via gavage for 2 weeks by H&E staining based analysis", "format": "functional, organism-based", "outline": "(§2)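 EGFR-TL (L858R/T790M) or exon19 deletion-T790M (TD) inducible bitransgenic mice dosed by oral gavage daily at 25 mg/kg; vehicle 10% 1-methyl-2-pyrrolidinone:90% PEG-300. Tumors followed by MRI; lung histology by standard protocols.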"}, "[33]": {"test_system": "Mus musculus", "assay": "Invivo antitumor activity in transgenic mouse harboring EGFR del19/T790M mutant assessed as remodelling/scarring at 25 mg/kg administered via gavage for 2 weeks by H&E staining based analysis", "format": "functional, organism-based", "outline": "as §2"}, "[34]": {"test_system": "Mus musculus", "assay": "Invivo antitumor activity in transgenic mouse harboring EGFR L858R/T790M mutant assessed as decrease in cellularity at 25 mg/kg administered via gavage for 2 weeks by H&E staining based analysis", "format": "functional, organism-based", "outline": "as §2"}, "[35]": {"test_system": "PC-9", "assay": "Prevention of EGFR T790M mutant development in human PC-9 cells harboring delE746_A750 mutant assessed as reduction in resistant cells with T790M mutant at 1 uM", "format": "functional, cell-based"}}, "note": "Calls of active or inactive are those of the source. No cut-off for these calls is given here.", "data": [{"compound": "C=CC(=O)Nc1cccc(Oc2nc(Nc3ccc(N4CCN(C)CC4)cc3OC)ncc2Cl)c1", "values": [{"measurement": "IC50", "setting": "[1]", "value": "> 3300", "unit": "nM"}, {"measurement": "IC50", "setting": "[2]", "value": 1960, "unit": "nM"}, {"measurement": "IC50", "setting": "[3]", "value": 2, "unit": "nM"}, {"measurement": "IC50", "setting": "[4]", "value": 2, "unit": "nM"}, {"measurement": "inhibition", "setting": "[5]", "value": "Active"}, {"measurement": "inhibition", "setting": "[6]", "value": "Active"}, {"measurement": "Kd", "setting": "[7]", "value": 36, "unit": "nM"}, {"measurement": "Kd", "setting": "[8]", "value": 910, "unit": "nM"}, {"measurement": "Kd", "setting": "[9]", "value": 43, "unit": "nM"}, {"measurement": "Kd", "setting": "[10]", "value": 100, "unit": "nM"}, {"measurement": "Kd", "setting": "[11]", "value": 78, "unit": "nM"}, {"measurement": "Kd", "setting": "[12]", "value": 10, "unit": "nM"}, {"measurement": "IC50", "setting": "[13]", "value": 3760, "unit": "nM"}, {"measurement": "AUC(0-t)", "setting": "[14]", "value": 956, "unit": "ng·h/mL"}, {"measurement": "AUC(0-inf)", "setting": "[15]", "value": 976, "unit": "ng·h/mL"}, {"measurement": "AUC(0-t)", "setting": "[16]", "value": 2390, "unit": "ng·h/mL"}, {"measurement": "half-life", "setting": "[17]", "value": 2.46, "unit": "h"}, {"measurement": "bioavailability", "setting": "[18]", "value": 24.5, "unit": "%"}, {"measurement": "concentration at 4 h", "setting": "[19]", "value": 49.1, "unit": "ng/mL"}, {"measurement": "concentration at 8 h", "setting": "[20]", "value": 8, "unit": "ng/mL"}, {"measurement": "concentration at 2 h", "setting": "[21]", "value": 422, "unit": "ng/mL"}, {"measurement": "concentration at 4 h", "setting": "[22]", "value": 214, "unit": "ng/mL"}, {"measurement": "concentration at 8 h", "setting": "[23]", "value": 59.2, "unit": "ng/mL"}, {"measurement": "concentration at 24 h", "setting": "[24]", "value": 0.82, "unit": "ng/mL"}, {"measurement": "Activity", "setting": "[25]", "value": "Non-Toxic"}, {"measurement": "Activity", "setting": "[26]", "value": "Non-Toxic"}, {"measurement": "inhibition", "setting": "[27]", "value": "Active"}, {"measurement": "inhibition", "setting": "[28]", "value": "Active"}, {"measurement": "inhibition", "setting": "[29]", "value": "Active"}, {"measurement": "Activity", "setting": "[30]", "value": "Active"}, {"measurement": "Activity", "setting": "[31]", "value": "Active"}, {"measurement": "Activity", "setting": "[32]", "value": "Active"}, {"measurement": "Activity", "setting": "[33]", "value": "Active"}, {"measurement": "Activity", "setting": "[34]", "value": "Active"}, {"measurement": "Activity", "setting": "[35]", "value": "Active"}]}]}
